Experiments:
[1] = molecular target: T1, Amyloid-beta precursor protein (Homo sapiens, UniProt P05067); test: Inhibition of amyloid beta (1-42) aggregation (unknown origin) at 10 uM after 24 hrs by thioflavin T fluorescence method
[2] = molecular target: T2, Microtubule-associated protein tau (Homo sapiens, UniProt P10636); test: Inhibition of His-tagged human brain tau 3R MBD aggregation at 10 uM after 16 hrs by thioflavin T fluorescence method
Method in brief: (§1)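 His-tagged 3R MBD tau expressed in E. coli BL21(DE3), purified by Ni-chelate chromatography, dialysed against ammonium acetate and freeze-dried. Tau 10 μM plus heparin 10 μM in 50 mM Tris–HCl pH 7.6 with compound (0.1–10 μM, DMSO), incubated 37 °C 16 h in the dark. Background fluorescence read first, then 10 μM ThT added; ThT fluorescence at ex 440/em 486 nm.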

[3] = molecular target: T1, Amyloid-beta precursor protein; test: Inhibition of amyloid beta (1-42) aggregation (unknown origin) after 24 hrs by thioflavin T fluorescence method
[4] = molecular target: T2, Microtubule-associated protein tau; test: Inhibition of His-tagged human brain tau 3R MBD aggregation after 16 hrs by thioflavin T fluorescence method
[5] = molecular target: T2, Microtubule-associated protein tau; test: Inhibition of His-tagged human brain tau 3R MBD aggregation at 1 uM after 16 hrs by thioflavin T fluorescence method; method in brief: as §1
[6] = molecular target: T1, Amyloid-beta precursor protein; test: Inhibition of amyloid beta (1-42) aggregation (unknown origin) at 1 uM after 24 hrs by thioflavin T fluorescence method

T1 sequence (P05067 whole entry): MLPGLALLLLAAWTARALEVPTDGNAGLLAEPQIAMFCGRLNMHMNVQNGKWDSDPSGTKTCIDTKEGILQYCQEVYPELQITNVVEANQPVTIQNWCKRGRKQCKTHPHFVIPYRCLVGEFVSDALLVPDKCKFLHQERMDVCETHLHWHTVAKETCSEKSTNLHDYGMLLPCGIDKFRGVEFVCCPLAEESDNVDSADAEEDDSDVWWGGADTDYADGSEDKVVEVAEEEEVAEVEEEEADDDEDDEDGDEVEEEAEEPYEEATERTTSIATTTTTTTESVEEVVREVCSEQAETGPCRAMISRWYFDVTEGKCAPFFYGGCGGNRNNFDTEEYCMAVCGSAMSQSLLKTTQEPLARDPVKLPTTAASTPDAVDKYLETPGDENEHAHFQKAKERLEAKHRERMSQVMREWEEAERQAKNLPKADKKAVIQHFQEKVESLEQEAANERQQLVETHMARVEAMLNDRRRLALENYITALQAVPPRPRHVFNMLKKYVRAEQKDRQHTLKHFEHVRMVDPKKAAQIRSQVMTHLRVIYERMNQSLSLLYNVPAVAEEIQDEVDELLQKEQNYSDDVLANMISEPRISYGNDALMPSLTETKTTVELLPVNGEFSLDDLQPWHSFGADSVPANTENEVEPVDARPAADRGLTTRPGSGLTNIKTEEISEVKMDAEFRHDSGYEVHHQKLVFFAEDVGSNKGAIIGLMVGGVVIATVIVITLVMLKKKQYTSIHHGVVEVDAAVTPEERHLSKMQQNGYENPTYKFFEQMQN
T2 sequence (P10636 whole entry): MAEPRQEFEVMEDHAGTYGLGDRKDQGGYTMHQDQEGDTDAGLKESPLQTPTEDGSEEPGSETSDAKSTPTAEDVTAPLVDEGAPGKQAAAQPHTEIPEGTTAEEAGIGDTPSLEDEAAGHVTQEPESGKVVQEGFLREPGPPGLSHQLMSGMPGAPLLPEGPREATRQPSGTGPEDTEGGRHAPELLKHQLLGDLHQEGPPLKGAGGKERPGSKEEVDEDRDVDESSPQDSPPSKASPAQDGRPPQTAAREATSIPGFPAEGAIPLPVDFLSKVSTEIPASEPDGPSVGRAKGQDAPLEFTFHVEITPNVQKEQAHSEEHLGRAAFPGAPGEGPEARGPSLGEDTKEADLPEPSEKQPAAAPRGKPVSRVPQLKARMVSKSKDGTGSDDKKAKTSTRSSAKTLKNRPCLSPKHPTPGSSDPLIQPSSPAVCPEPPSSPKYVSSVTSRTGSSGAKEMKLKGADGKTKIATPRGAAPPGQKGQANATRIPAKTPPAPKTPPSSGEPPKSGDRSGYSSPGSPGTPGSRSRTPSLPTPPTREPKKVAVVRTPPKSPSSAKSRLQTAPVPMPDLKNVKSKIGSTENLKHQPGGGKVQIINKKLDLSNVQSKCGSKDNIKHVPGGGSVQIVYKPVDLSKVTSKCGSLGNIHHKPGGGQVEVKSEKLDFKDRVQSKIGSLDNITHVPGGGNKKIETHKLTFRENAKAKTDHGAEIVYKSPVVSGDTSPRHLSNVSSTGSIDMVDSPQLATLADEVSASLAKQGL

SMILES: O=Cc1ccc(-c2ccc(-c3ccc(N(c4ccccc4)c4ccccc4)cc3)c3nsnc23)s1
- inhibition [1]: 44%
- inhibition [2]: 11%
- IC50 [3]: > 10 µM
- IC50 [4]: > 10 µM

SMILES: CC(C)(C)n1c2cc(-c3ccc(N(c4ccccc4)c4ccccc4)cc3)sc2c2sc(-c3ccc(/C=C(\C#N)C(N)=O)s3)cc21
- inhibition [1]: 36%
- inhibition [2]: 33%
- IC50 [3]: > 10 µM
- IC50 [4]: > 10 µM

SMILES: COc1ccc(-c2ccc(-c3ccc(C=O)s3)s2)cc1
- inhibition [1]: 0%
- inhibition [2]: 18%
- IC50 [3]: > 10 µM
- IC50 [4]: > 10 µM

SMILES: N#CC(C#N)=Cc1ccc(-c2ccc(-c3ccc(N(c4ccccc4)c4ccccc4)cc3)s2)s1
- inhibition [1]: 43%
- inhibition [2]: 14%
- IC50 [3]: > 10 µM
- IC50 [4]: > 10 µM

SMILES: COc1ccc(-c2cc3c(s2)c2sc(-c4ccc(C=C(C#N)C#N)s4)cc2n3C(C)(C)C)cc1
- inhibition [1]: 18%
- inhibition [2]: 27%
- IC50 [3]: > 10 µM
- IC50 [4]: > 10 µM

SMILES: CN1C(=O)C(=Cc2ccc(-c3ccc(-c4ccc(N(c5ccccc5)c5ccccc5)cc4)s3)s2)C(=O)N(C)C1=O
- inhibition [1]: 18%
- inhibition [2]: 7%
- IC50 [3]: > 10 µM
- IC50 [4]: > 10 µM

SMILES: O=C1NC(=O)C(=Cc2ccc(-c3ccc(-c4ccc(N(c5ccccc5)c5ccccc5)cc4)s3)s2)C(=O)N1
- inhibition [1]: 0%
- inhibition [2]: 12%
- IC50 [3]: > 10 µM
- IC50 [4]: > 10 µM

SMILES: CN(C)c1ccc2nc3ccc(=[N+](C)C)cc-3sc2c1 [METHYLENE BLUE CATION]
- IC50 [3]: 0.55 µM

SMILES: N#C/C(=C\c1ccc(-c2ccc(-c3ccc(N(c4ccccc4)c4ccccc4)cc3)s2)s1)C(N)=O
- inhibition [2]: 29%
- IC50 [3]: 1.5 µM
- IC50 [4]: > 10 µM

SMILES: COc1ccc(-c2cc3c(s2)c2sc(-c4ccc(C=O)s4)cc2n3C(C)(C)C)cc1
- inhibition [5]: 74%
- inhibition [6]: 61%
- IC50 [3]: 0.38 µM
- IC50 [4]: 0.29 µM

SMILES: N#C/C(=C\c1ccc(-c2ccc(-c3ccc(N(c4ccccc4)c4ccccc4)cc3)c3nsnc23)s1)C(N)=O
- inhibition [1]: 46%
- inhibition [2]: 24%
- IC50 [3]: > 10 µM
- IC50 [4]: > 10 µM

SMILES: O=Cc1ccc(-c2ccc(-c3ccc4[nH]ccc4c3)s2)s1
- inhibition [1]: 46%
- IC50 [3]: > 10 µM
- IC50 [4]: 1.6 µM

SMILES: COc1ccc(-c2cc3c(s2)c2sc(-c4ccc(/C=C(\C#N)C(N)=O)s4)cc2n3C(C)(C)C)cc1
- IC50 [3]: 0.55 µM
- IC50 [4]: 0.3 µM

SMILES: CC(C)(C)n1c2cc(-c3ccc(N(c4ccccc4)c4ccccc4)cc3)sc2c2sc(-c3ccc(C=C(C#N)C#N)s3)cc21
- inhibition [1]: 16%
- inhibition [2]: 18%
- IC50 [3]: > 10 µM
- IC50 [4]: > 10 µM

SMILES: N#C/C(=C\c1ccc(-c2ccc(-c3ccc(N(c4ccccc4)c4ccccc4)cc3)s2)s1)C(=O)O
- inhibition [6]: 82%
- IC50 [3]: < 0.41 µM
- IC50 [4]: 1.7 µM

SMILES: O=Cc1ccc(-c2ccc(-c3ccc(N(c4ccccc4)c4ccccc4)cc3)s2)s1
- inhibition [2]: 12%
- IC50 [3]: 7.1 µM
- IC50 [4]: > 10 µM

SMILES: N#CC(C#N)=Cc1ccc(-c2ccc(-c3ccc(N(c4ccccc4)c4ccccc4)cc3)c3nsnc23)s1
- inhibition [1]: 30%
- inhibition [2]: 15%
- IC50 [3]: > 10 µM
- IC50 [4]: > 10 µM

SMILES: O=c1c(O)c(-c2ccc(O)c(O)c2)oc2c(O)c(O)cc(O)c12 [GOSSYPETIN]
- IC50 [3]: < 3 µM
- IC50 [4]: < 3 µM

SMILES: COc1ccc(-c2ccc(-c3ccc(C=C(C#N)C#N)s3)s2)cc1
- inhibition [6]: 78%
- inhibition [2]: 28%
- IC50 [3]: < 1 µM
- IC50 [4]: > 10 µM

SMILES: CC(C)(C)n1c2cc(-c3ccc(N(c4ccccc4)c4ccccc4)cc3)sc2c2sc(-c3ccc(C=O)s3)cc21
- inhibition [1]: 36%
- inhibition [2]: 15%
- IC50 [3]: > 10 µM
- IC50 [4]: > 10 µM

SMILES: CNc1ccc2nc3ccc(N(C)C)cc3[s+]c2c1
- IC50 [3]: < 3 µM
- IC50 [4]: < 3 µM

SMILES: CN(C)c1ccc2nc3ccc(N)cc3[s+]c2c1
- IC50 [3]: < 3 µM
- IC50 [4]: < 3 µM

From ChEMBL document CHEMBL3352213, “Development of dual targeting inhibitors against aggregations of amyloid-β and tau protein” (Eur J Med Chem, 2014)
